Assay results as given in ChEMBL document CHEMBL4014306, “Pyrazolopyrimidines as Potent Stimulators for Transient Receptor Potential Canonical 3/6/7 Channels” (J Med Chem, 2017).
Active and inactive are the calls of the source. The rule behind the calls is not given here.

Tests used:
Assay type in all cases: cell-based
[1] = biological target: T1, Transient receptor potential cation channel subfamily M member 5 (Homo sapiens) (UniProt Q9NZQ8); experiment: Inhibition of human TRPM5 expressed in HEK293 cells assessed as decrease in carbachol-evoked membrane depolarization at 22 uM preincubated for 2 mins followed by carbachol addition measured for 2.5 mins by FLIPR membrane potential dye-based fluorescence assay relative to control
T1 sequence (whole entry): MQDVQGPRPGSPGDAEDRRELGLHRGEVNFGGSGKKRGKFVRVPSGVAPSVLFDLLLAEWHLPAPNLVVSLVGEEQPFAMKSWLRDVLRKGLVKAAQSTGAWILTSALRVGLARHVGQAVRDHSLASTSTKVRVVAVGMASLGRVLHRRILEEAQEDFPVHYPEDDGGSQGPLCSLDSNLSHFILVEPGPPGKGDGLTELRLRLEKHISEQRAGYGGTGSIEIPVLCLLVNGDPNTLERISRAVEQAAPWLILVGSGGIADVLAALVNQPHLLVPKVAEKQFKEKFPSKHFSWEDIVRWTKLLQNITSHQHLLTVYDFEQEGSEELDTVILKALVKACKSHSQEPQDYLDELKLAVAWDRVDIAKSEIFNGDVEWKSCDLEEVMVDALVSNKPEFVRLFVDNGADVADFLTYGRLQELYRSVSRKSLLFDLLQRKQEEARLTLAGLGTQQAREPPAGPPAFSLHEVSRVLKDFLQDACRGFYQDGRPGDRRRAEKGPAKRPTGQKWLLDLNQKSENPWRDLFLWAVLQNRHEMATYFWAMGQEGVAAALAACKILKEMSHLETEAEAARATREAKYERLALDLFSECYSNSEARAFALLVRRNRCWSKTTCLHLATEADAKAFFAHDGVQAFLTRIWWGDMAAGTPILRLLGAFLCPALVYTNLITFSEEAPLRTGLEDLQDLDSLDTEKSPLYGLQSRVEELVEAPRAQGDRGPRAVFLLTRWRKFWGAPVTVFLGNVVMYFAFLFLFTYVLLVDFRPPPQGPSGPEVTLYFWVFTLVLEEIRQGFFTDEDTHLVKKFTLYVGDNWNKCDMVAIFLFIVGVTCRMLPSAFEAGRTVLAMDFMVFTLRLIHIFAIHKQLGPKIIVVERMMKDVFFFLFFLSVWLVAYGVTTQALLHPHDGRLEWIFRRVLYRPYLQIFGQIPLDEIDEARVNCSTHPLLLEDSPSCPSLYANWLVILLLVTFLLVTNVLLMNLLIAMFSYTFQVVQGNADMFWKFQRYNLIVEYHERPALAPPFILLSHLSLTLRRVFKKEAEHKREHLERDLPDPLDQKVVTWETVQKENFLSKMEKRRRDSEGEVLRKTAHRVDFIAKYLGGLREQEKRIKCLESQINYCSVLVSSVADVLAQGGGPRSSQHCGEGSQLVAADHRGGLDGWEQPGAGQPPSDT
Summary of the method: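 Same TRP panel as for the stimulation tests, with FMP dye for TRPC4 and M5 and Fluo8-AM for TRPA1, V1 and M8. Compound applied for 2 min before the channel agonist (TRPC4: 1 μM DAMGO). Inhibition of the agonist response measured on a FlexStation at 32 °C.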

[2] = biological target: T2, Short transient receptor potential channel 3 (Homo sapiens) (UniProt Q13507); experiment: Agonist activity at human TRPC3 expressed in HEK293 cells assessed as induction of membrane depolarization measured for 2.5 mins in presence of 2 mM Ca2+ by FLIPR membrane potential dye-based fluorescence assay
T2 sequence (whole entry): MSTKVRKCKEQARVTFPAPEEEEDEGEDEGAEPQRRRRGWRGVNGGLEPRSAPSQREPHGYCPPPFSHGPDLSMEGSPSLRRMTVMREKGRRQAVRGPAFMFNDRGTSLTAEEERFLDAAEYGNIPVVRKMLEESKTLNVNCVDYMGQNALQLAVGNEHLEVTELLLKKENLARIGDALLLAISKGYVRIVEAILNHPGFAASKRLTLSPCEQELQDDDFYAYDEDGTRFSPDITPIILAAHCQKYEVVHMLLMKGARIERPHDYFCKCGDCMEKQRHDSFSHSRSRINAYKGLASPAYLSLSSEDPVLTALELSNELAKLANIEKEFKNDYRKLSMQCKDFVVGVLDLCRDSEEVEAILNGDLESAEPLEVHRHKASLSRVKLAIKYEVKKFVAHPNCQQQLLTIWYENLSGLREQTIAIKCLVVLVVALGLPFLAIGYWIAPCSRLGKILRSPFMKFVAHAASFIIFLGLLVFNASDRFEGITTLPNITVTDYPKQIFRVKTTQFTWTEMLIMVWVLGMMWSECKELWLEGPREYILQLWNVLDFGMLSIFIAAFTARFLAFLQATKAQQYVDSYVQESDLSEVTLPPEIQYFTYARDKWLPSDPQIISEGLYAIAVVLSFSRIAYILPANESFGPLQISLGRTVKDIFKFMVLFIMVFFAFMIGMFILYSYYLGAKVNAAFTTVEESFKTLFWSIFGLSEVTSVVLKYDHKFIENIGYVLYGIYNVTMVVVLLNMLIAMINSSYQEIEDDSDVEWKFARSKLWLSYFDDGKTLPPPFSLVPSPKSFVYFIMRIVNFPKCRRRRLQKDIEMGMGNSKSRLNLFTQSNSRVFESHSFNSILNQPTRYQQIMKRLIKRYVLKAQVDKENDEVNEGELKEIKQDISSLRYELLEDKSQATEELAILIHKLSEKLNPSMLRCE
Summary of the method: (§1)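 HEK293 cells stably expressing human TRPC3, run on a FlexStation at 32 °C. Loaded with FMP dye, or Fluo-type Ca2+ dye with 2 mM probenecid. Extracellular NaCl/HEPES saline, pH 7.4, with 2 mM Ca2+ (standard) or 0.5 mM Ca2+. Read as F/F0. In 0.5 mM Ca2+, FMP EC50 from a Hill fit, n = 6.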

[3] = biological target: T2, Short transient receptor potential channel 3 (Homo sapiens); experiment: Agonist activity at human TRPC3 expressed in HEK293 cells assessed as increase in intracellular calcium level measured for 2.5 mins by Fluo-8-AM dye based fluorescence assay; summary of the method: as §1

Row | SMILES | inhibition [1] [%] | Activity [2] | Activity [3]
1 | CCOC(=O)N1CCC(c2cc(O)n3nc(C)c(-c4ccc(C(F)(F)F)cc4)c3n2)CC1 | < 20 |  | 
2 | CCOC(=O)N1CCC(c2cc(O)n3nc(C)c(-c4ccc(F)cc4)c3n2)CC1 |  | inactive | inactive
